Measured values taken from ChEMBL document CHEMBL1165998, “Antihyperglycemic effect of catalpol in streptozotocin-induced diabetic rats” (2010).
Calls of active or inactive are those of the source. No cut-off for these calls is given here.

Experiments:
[1] = system: Rattus norvegicus; assay: Antihyperglycemic effect in streptozotocin-induced diabetic Wistar rat assessed as reduction of plasma glucose level at 100 mg/kg, po relative to untreated control; set-up: scale not given: the % may be the effect or the level left
[2] = system: Rattus norvegicus; assay: Antihyperglycemic effect in normal Wistar rat assessed as attenuation of increase of plasma glucose level at 0.1 mg/kg, iv bolus measured 30 mins after intravenous glucose challenge test
[3] = system: Rattus norvegicus; assay: Antihyperglycemic effect in normal Wistar rat assessed as attenuation of increase of plasma glucose level at 0.1 mg/kg, iv bolus measured 5 mins after intravenous glucose challenge test
[4] = system: Rattus norvegicus; assay: Antihyperglycemic effect in streptozotocin-induced diabetic Wistar rat assessed as reduction of plasma glucose level at 0.1 mg/kg, iv bolus after 30 mins; format: functional, organism-based; set-up: dose 0.1 mg/kg
Procedure, shortened: (§1)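 STZ (60 mg/kg) given to fasted rats; animals with plasma glucose of 20 mmol/L or more plus diabetic features were used two weeks later. Fasted rats got an i.v. bolus of catalpol in normal saline (0.01–0.15 mg/kg) or vehicle. Tail-vein blood was drawn under pentobarbital at 30 min. Glucose was read enzymatically in duplicate, and activity was calculated as [(Gi−Gt)/Gi]×100%. n=8 per group.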

[5] = system: Rattus norvegicus; assay: Antihyperglycemic effect in iv bolus dosed streptozotocin-induced diabetic Wistar rat assessed as reduction of plasma glucose level after 30 mins; format: functional, organism-based
Procedure, shortened: as §1

[6] = system: Soleus muscle; assay: Increase in uptake of 2-[1-14C]-deoxy-D-glucose in streptozotocin-induced diabetic Wistar rat isolated soleus muscle after 30 mins by beta counter; format: functional, tissue-based
Procedure, shortened: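 Soleus strips came from STZ-diabetic rats. They were preincubated 30 min in KRBB (pH 7.4, 37 °C, 1 mmol/L glucose, 1% BSA, 5% CO2/O2), then exposed 30 min to test agent (10-8–10-6 M). Next came 5 min with 2-[1-14C]-deoxy-D-glucose (1 µCi/mL). Tissue was digested in NaOH and counted by β-counter. Non-specific uptake with 20 µmol/L cytochalasin B was subtracted. n=8.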

[7] = system: Rattus norvegicus; assay: Antihyperglycemic effect in normal Wistar rat assessed as attenuation of increase of plasma glucose level at 0.1 mg/kg, iv bolus measured 20 mins after intravenous glucose challenge test
[8] = system: Rattus norvegicus; assay: Antihyperglycemic effect in streptozotocin-induced diabetic Wistar rat assessed as reduction of plasma glucose level at 0.15 mg/kg, iv bolus after 30 mins; format: functional, organism-based; set-up: dose 0.15 mg/kg
Procedure, shortened: as §1

[9] = system: Rattus norvegicus; assay: Antihyperglycemic effect in streptozotocin-induced diabetic Wistar rat assessed as reduction of plasma glucose level at 0.1 mg/kg, iv bolus after 30 mins relative to untreated control; format: functional; set-up: scale not given: the % may be the effect or the level left
Procedure, shortened: as §1

[10] = system: Rattus norvegicus; assay: Antihyperglycemic effect in streptozotocin-induced diabetic Wistar rat assessed as reduction of plasma glucose level at 0.01 mg/kg, iv bolus after 30 mins relative to untreated control; format: functional; set-up: scale not given: the % may be the effect or the level left
Procedure, shortened: as §1

[11] = system: Hepatocyte; assay: Increase in glycogen synthesis in streptozotocin-induced diabetic Wistar rat hepatocyte assessed as [U14C]glucose incorporation in to glycogen […] by ethanol precipitation assay; format: functional, cell-based
Procedure, shortened: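 Hepatocytes from STZ-diabetic rats were isolated by collagenase perfusion (>90% viable by trypan blue). After 30 min preincubation in KRBB at 37 °C, they were incubated with [U-14C]-glucose (0.25 µCi/mL) plus test agent (10-8–10-6 M) for 1 h with shaking. Glycogen label was measured by ethanol precipitation and expressed as pmol/mg protein. n=8; compared against vehicle blanks.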

Structure (SMILES): CN(C)C(=N)NC(=N)N [METFORMIN]
- Activity [1]: 32%

Structure (SMILES): OC[C@H]1O[C@@H](O[C@@H]2OC=C[C@H]3[C@H](O)[C@@H]4O[C@]4(CO)[C@@H]23)[C@H](O)[C@@H](O)[C@@H]1O [CATALPOL]
- Activity [2]: inactive
- Activity [3]: Active
- Activity [4]: Active
- Activity [5]: Dose-dependent effect
- Activity [6]: Dose-dependent effect
- Activity [7]: Active
- Activity [8]: Active
- Activity [9]: 24.33%
- Activity [10]: 8.53%
- Activity [11]: Dose-dependent effect
